The values below come from ChEMBL document CHEMBL1124929, “Indolo[2,1-a]isoquinolines. Syntheses, steroid hormone receptor binding affinities, and cytostatic activity” (1990).

One assay is filed under the species Bos taurus. Briefly: Relative binding affinity(RBA) as ratio of progesterone and compound required to displace [3H]-org 2058 binding to Progesterone receptor by 50%. In short, it runs like this:
(§1)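 Receptor source was calf uterine cytosol (105000g supernatant, 3 mg/mL protein in assay). Buffers were Tris/EDTA pH 7.4, with NaN₃ for ER, molybdate/glycerol for AR, and sucrose for PR. Tracers were 1 nM [³H]estradiol, [³H]mibolerone or [³H]Org 2058. Incubation was at 0–4 °C for 16 h (ER) or 2 h (AR, PR), with 4–6 competitor concentrations. Nonspecific binding used 2 µM of the unlabeled hormone. Separation was by dextran-coated charcoal. RBA is the ratio of IC50 values for hormone and compound ×100, mean of two triplicate experiments.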

Assay [1] deals with T1, Androgen Receptor (Bos taurus) (UniProt Q5EM59).
T1 sequence (whole entry): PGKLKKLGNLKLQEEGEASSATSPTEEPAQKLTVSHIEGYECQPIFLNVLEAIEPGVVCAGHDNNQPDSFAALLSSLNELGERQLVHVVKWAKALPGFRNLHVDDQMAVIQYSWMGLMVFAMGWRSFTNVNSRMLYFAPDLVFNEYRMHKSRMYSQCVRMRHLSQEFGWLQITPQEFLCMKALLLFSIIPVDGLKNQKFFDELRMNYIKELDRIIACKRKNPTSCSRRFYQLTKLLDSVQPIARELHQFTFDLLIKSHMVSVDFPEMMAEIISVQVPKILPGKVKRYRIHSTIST
Briefly: Relative binding affinity(RBA) for 50% displacement of [3H]mibolerone from Androgen receptor compared to testorone. In short, it runs like this: as §1

Assay [2] addresses Estrogen receptor (Bos taurus) (UniProt Q9XSB5+P49884). Briefly: Relative binding affinity(RBA) for 50% displacement of [3H]-estradiol from Estrogen receptor compared to 17-beta-estradiol. The assay is classed as protein assay. The gist of the method:
as §1

For assay [3], the system named is MCF7. The experiment in a line: Effect on [3H]thymidine incorporation into MCF-7 human breast cancer cells at 1x10E-5 M. In kind it is functional. The gist of the method: (§2)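 Cells were seeded at ~2 × 10⁴ per well, treated from the next day in 0.1% DMSO, with DMSO controls. MCF-7 cells were held in charcoal-stripped NCS for 2 weeks, treated for 5 days and re-dosed on day 4. MDA-MB 231 cells were grown in McCoy 5a/10% NCS and treated for 2 days. At the end, 1 µCi [³H]thymidine per well was added for 2 h. Result is % T/C, mean of three experiments × six dishes.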
A general note: Incorporation of labelled thymidine or its analogues reports DNA synthesis.

The test system of assay [4] is MCF7. Briefly: Effect on hormone-dependent MCF-7 human breast cancer cell proliferation at 1x10E-5 M. The assay is classed as functional. The gist of the method: (§3)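 Cells were plated at about 2 × 10⁴ per well in six-well dishes. MCF-7 cells were grown in modified improved MEM with 5% NCS, switched to charcoal-treated NCS two weeks before the test, and exposed for 5 days with a re-dose on day 4. MDA-MB 231 cells were grown in McCoy 5a with 10% NCS and exposed for 2 days. Compounds were given 1 day after plating in 0.1% DMSO, with DMSO-matched controls. Read-out was cell number as % T/C, mean of three experiments with six dishes.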

The target of assay [5] is T2, Estrogen receptor (Mus musculus) (UniProt O08537+P19785). Briefly: (§4) Estrogenic activity in uterotrophic assay in immature mice at 40.0 ug subcutaneous dose. In kind it is functional. The gist of the method:
(§5)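 Immature female NMRI mice, 20 days old, in groups of 6-10, were dosed sc once daily for three consecutive days. Compounds were given in PEG/0.9% saline 1:1; vehicle controls were included. Animals were killed 24 h after the last dose. Uteri were fixed in Bouin solution and the effect was taken as uterine dry weight (mg)/body weight (g) ×100, given as mean ± SD.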

Assay [6] deals with MCF7. The experiment in a line: Effect on [3H]thymidine incorporation into MCF-7 human breast cancer cells at 5x10E-6M. The assay is classed as functional. In short, it runs like this:
as §2

Assay [7] addresses T2, Estrogen receptor (Mus musculus). The experiment in a line: Inhibition of 0.4 ug estrone-stimulated uterine growth in mice at 40.0 ug subcutaneous dose. The assay is classed as functional. In short, it runs like this:
(§6)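 Immature 20-day-old female NMRI mice received sc injections on three consecutive days. Each injection held 0.4 µg estrone plus the compound in PEG/saline 1:1. […] Significance was tested by Mann-Whitney U test.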

Assay [8] shares this target. The experiment in a line: Estrogenic activity in uterotrophic assay in immature mice at 2 ug subcutaneous dose. The assay is classed as functional. In short, it runs like this:
as §5

Assay [9] relates to MDA-MB-231. Briefly: Cytostatic effect on hormone-independent MDA-MB 231 human breast cancer cell proliferation at5x10E-6M. In kind it is functional. In short, it runs like this: as §3
Assay [10] deals with MCF7. The experiment in a line: Effect on hormone-dependent MCF-7 human breast cancer cell proliferation at 5x10E-6M. The assay is classed as functional. In short, it runs like this:
as §3

Assay [11] relates to MDA-MB-231. The experiment in a line: Effect on [3H]-thymidine incorporation into MDA-MB 231 human breast cancer cells at 1x10E-6M. In kind it is functional. The gist of the method:
as §2

In assay [12] the target is T2, Estrogen receptor (Mus musculus). Briefly: Inhibition of 0.4 ug estrone-stimulated uterine growth in mice at 2 ug subcutaneous dose. The assay is classed as functional. In short, it runs like this:
as §6

The test system of assay [13] is MDA-MB-231. Briefly: Effect on [3H]thymidine incorporation into MDA-MB 231 human breast cancer cells at 1x10E-5 M. In kind it is functional. In short, it runs like this:
as §2

The subject of assay [14] is MDA-MB-231. The experiment in a line: Cytostatic effect on hormone-independent MDA-MB 231 human breast cancer cell proliferation at 1x10E-6M. In kind it is functional. In short, it runs like this:
as §3

Assay [15] deals with MCF7. Briefly: Effect on hormone-dependent MCF-7 human breast cancer cell proliferation at 1x10E-6M. In kind it is functional. The gist of the method:
as §3

The test system of assay [16] is MCF7. The experiment in a line: Effect on [3H]thymidine incorporation into MCF-7 human breast cancer cells at 1x10E-6M. The assay is classed as functional. The gist of the method:
as §2

For assay [17], the system named is MDA-MB-231. The experiment in a line: Cytostatic effect on hormone-independent MDA-MB 231 human breast cancer cell proliferation at 1x10E-5 M. The assay is classed as functional. The gist of the method:
as §3

For assay [18], the target named is T2, Estrogen receptor (Mus musculus). Described as §4. The assay is classed as functional. The gist of the method:
as §5
The source holds these as a separate data set.

For assay [19] the target is unchanged. The experiment in a line: Estrogenic activity in uterotrophic assay in immature mice at 125 ug subcutaneous dose. The assay is classed as functional. The gist of the method: as §5
Assay [20] has as its system MDA-MB-231. Briefly: Effect on [3H]thymidine incorporation into MDA-MB 231 human breast cancer cells at 5x10E-6M. The assay is classed as functional. In short, it runs like this:
as §2

The test system of assay [21] is MCF7. The experiment in a line: Effect on [3H]-thymidine incorporation into MCF-7 human breast cancer cells at 1x10E-5 M. In kind it is functional. The gist of the method: as §2

Each structure is given as a SMILES string.

T2 sequence (O08537 whole entry, looked up): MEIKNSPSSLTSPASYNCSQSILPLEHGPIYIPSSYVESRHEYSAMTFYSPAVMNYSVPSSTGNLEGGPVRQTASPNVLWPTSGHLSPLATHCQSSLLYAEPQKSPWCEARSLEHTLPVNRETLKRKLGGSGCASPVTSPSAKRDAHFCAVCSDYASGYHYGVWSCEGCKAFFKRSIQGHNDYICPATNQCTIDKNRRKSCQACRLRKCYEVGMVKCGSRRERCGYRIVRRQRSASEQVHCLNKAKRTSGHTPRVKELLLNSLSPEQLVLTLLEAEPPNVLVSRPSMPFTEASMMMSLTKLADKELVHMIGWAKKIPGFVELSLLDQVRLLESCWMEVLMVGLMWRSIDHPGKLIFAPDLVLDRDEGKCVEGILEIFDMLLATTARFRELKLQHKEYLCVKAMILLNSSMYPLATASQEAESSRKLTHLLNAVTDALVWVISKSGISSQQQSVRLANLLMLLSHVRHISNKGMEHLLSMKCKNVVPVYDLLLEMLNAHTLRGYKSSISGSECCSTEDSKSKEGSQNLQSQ
T2 sequence (P19785 whole entry, looked up): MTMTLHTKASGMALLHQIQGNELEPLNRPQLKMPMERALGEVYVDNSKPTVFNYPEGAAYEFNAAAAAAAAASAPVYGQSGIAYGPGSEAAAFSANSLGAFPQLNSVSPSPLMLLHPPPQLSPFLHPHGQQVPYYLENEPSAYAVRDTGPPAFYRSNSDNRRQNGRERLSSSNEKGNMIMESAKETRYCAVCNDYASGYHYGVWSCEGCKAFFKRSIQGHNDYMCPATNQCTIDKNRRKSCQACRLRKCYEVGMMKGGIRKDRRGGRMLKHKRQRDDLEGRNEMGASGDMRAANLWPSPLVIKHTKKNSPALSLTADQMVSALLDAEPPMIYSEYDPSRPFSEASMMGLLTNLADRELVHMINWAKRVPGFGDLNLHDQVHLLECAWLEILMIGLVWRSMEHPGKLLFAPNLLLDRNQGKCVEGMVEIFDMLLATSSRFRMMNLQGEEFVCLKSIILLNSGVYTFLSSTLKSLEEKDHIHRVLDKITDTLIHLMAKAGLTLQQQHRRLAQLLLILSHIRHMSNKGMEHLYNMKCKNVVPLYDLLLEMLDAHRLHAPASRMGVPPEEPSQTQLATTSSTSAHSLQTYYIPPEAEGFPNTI

With `CC(=O)Oc1ccc2c(c1)cc1n2CCc2cc(OC(C)=O)c(OC(C)=O)cc2-1`, the RBA in the assay filed under Bos taurus was less than 0.01; in [1], less than 0.01; in [2], 0.15.
In the case of `CC(=O)Oc1ccc2c(c1)CCn1c-2cc2ccc(OC(C)=O)cc21`, the RBA turned out to be 0.01 in the assay filed under Bos taurus, 0.2 in assay [1] and 0.16 in assay [2].
The term T/C denotes the ratio of treated to control. By inhibition is commonly meant the drop in the measured response relative to a control, in per cent. Read a high inhibition as strong suppression. For the compound `CCC1Cc2cc(OC(C)=O)c(OC(C)=O)cc2-c2cc3cc(OC(C)=O)ccc3n21` (stereo not given), the RBA in the assay filed under Bos taurus was 0.04; in assay [1], less than 0.01; in assay [2], 2.9. The T/C in the assay on MCF7 [3] is given as 3%; in the assay with MCF7 [4], 22%; with MCF7 [6] it was 11%; in the assay on MDA-MB-231 [9], 62%; with MCF7 [10], 39%; in the assay on MDA-MB-231 [11], 77%. In addition, the T/C with MDA-MB-231 [13] is given as 38%; with MDA-MB-231 [14], 100%; with MCF7 [15] it was 89%; in the assay on MCF7 [16], 95%; with MDA-MB-231 [17] it was 51%; in the assay with MDA-MB-231 [20] it was 35%. Moreover, the Effect worked out at 42.8 in assay [5], 21.2 in assay [8], 49.7 in assay [18] and 55.8 in assay [19]. Moreover, the inhibition in [7] worked out at 15.7%; in assay [12] it was 11.7%.
On to `CC/C(=C(\c1ccccc1)c1ccc(OCCN(C)C)cc1)c1ccccc1` [TAMOXIFEN], for which the T/C turned out to be 17% in the assay on MCF7 [4]; 5% with MCF7 [21]; 100% in the assay on MDA-MB-231 [11]; 97% in the assay on MDA-MB-231 [13]; 107% in the assay with MDA-MB-231 [14]; 51% in the assay on MCF7 [15]. The T/C in the assay on MCF7 [16] is reported as 46%; in the assay with MDA-MB-231 [17], 94%.
